The text below walks through data of ChEMBL document CHEMBL4513216, “Probing the Open Global Health Chemical Diversity Library for Multistage-Active Starting Points for Next-Generation Antimalarials” (ACS Infect Dis, 2020).

This data set in a line: Toxicity liver stage against HepG2, at 10uM. Details: test concentration 10 uM, cell line HepG2-A16-CD81EGFP. The format is cell-based. Conditions: human, HepG2-A16-CD81EGFP cells; read-out: INHIBITION
Put shortly:
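Uninfected HepG2-A16-CD81EGFP cells, 3 × 10^3 per well, 1536-well, plated on prespotted compound at 10 μM final, parasite-free screening media added to match infected plates; puromycin 10 μM positive, DMSO 0.5% negative; run in parallel with 48 h PbLuc assay at 37 °C, 5% CO2; viability by CellTiter-Glo luminescence, normalized to controls.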

As for `C[C@@H]1CN(C(=O)NC2CC2)C[C@]12CCN(c1ccsc1)C2=O`, the cytotoxicity at 10 µM was 0.77%.
On to `O=C(CCC1CCCO1)NCCc1ccccn1` (stereo unspecified), for which the cytotoxicity at 10 µM is -43.2%.
On to `Cc1n[nH]c(C)c1CCC(=O)NC1CCCN(c2ccccc2F)C1` (stereo unspecified), for which the cytotoxicity at 10 µM is -13.7%.
Then `COCc1cccc(C(=O)N2CCCN(C(=O)OCC(C)C)CC2)c1`, with -10%.
Consider `O=C(c1ccncc1F)N1CCc2ncnc(-c3ccncc3)c2CC1`, for which the cytotoxicity at 10 µM came out at 2.75%.
As for `CC(C)N1CCC(CNC(=O)COc2ccc(F)cc2F)C1` (stereo unspecified), the figure is -2.17%; as for `CCc1cc(NCc2cc(CC(C)C)on2)n2nccc2n1`, 3.59%.
As for `O=C(c1cccnc1)N1Cc2nccn2CC(COc2cccnc2)C1` (stereo unspecified), the figure is 4.01%; as for `COc1cc(C#N)ccc1OCC(=O)N(C1CC1)C(C)c1ccco1` (stereo unspecified), 1.18%; as for `CCn1cc(NC(=O)NCC(C)N2CCCC2)cn1` (stereo unspecified), -9.89%.
Turning to `COc1ccc(-c2nc(CN3CCOCS3(=O)=O)c(C)o2)cc1`, the cytotoxicity at 10 µM was -0.0714%.
For `CN(Cc1ccccc1)c1ncccc1CNC(=O)c1ccnn1C`, the cytotoxicity at 10 µM was -1.37%.
For the molecule `c1cc(-c2nnc(C3(c4ccc5c(c4)OCO5)CCOCC3)o2)ccn1`, the cytotoxicity at 10 µM was -0.973%.
`O=C(c1cscn1)N1CCCC2(CCN2Cc2cccc(F)c2)C1` (stereo unspecified): the cytotoxicity at 10 µM was -112%.
Then `Cc1ccc(NC2CCN(C(=O)CCc3ccsc3)CC2)nn1`, with 4.3%.
On to `O=C(c1ccc(-n2cccn2)nc1)N1CCCC(c2cnccn2)C1` (stereo unspecified), for which the cytotoxicity at 10 µM was found to be 4.32%.
Then `O=S(=O)(NCCN1CCCCC1Cn1cncn1)c1ccccc1` (stereo unspecified), with -9.12%; and `O=C(NCc1cccnc1)C1=NN(c2ccccc2)C(=O)CN1`, with 12.3%.
As for `CNC(=O)C1CCCN(c2nc3c(-c4ccccc4)csc3c(=O)[nH]2)C1` (stereo unspecified), the figure is -1.03%.
As for `Cc1nnc(CN2CCC(Oc3ccc(C)c(C)c3)CC2)o1`, the figure is 7.27%; as for `CCCC(=O)N1CCCN(C(=O)Nc2ccc(C)s2)CC1`, -1.24%.
Consider `Cc1cc(S(=O)(=O)N2CCCc3cc(F)c(F)cc32)sc1C(=O)O`, for which the cytotoxicity at 10 µM is -11.9%.
As for `CC(=O)N1N=C(COc2ccc3c(c2)OCO3)OC1c1ccc(C)cc1` (stereo unspecified), the figure is 1.22%; as for `Cc1cc(N2CCC(Cc3cccnc3)CC2)ncn1`, 1.96%.
As for `CCOc1cc(Cl)c(CN2CCC3(CCCNC3=O)C2)cc1OC` (stereo unspecified), the figure is 10.6%; as for `Cc1cc(NC(=O)CN2CCc3nn(C)c(=O)cc3C2)no1`, -5.04%.
Take `CCCS(=O)(=O)N1CCOC2(CCCN(c3ccc(C)nn3)C2)C1` (stereo unspecified): the cytotoxicity at 10 µM was 2.08%.
`CN(C)c1nc2c(c(N3CCC4(CCCNC4=O)C3)n1)CCCC2` (stereo unspecified): the cytotoxicity at 10 µM is -5.81%.
Then `COc1ccc(C)cc1CC(=O)N1CCN(CC(C)O)CC1` (stereo unspecified), with -8.65%; and `Cc1c(NCCO)cccc1OC1CCCC1`, with 3.1%; and `Cc1ccc(CNC2CCN(CCc3ccncc3)CC2)cc1C`, with -8.92%.
In the case of `Cc1noc([C@@H]2C[C@H]3OCC[C@H]3N(Cc3ccoc3)C2)n1`, the cytotoxicity at 10 µM is -71.4%.
In the case of `Cc1nc(C)n(C2CCCN(C(=O)c3sccc3C3CC3)C2)n1` (stereo unspecified), the cytotoxicity at 10 µM is -9.68%.
In the case of `CCc1nnc(CN(CC)C(=O)C2CC(=O)N(C3CCCC3)C2)o1` (stereo unspecified), the cytotoxicity at 10 µM is -2.57%.
`O=C(CN1CCc2ccccc2C1)NCc1cc2n(n1)CCCNC2`: the cytotoxicity at 10 µM is 2.22%.
Take `Cc1nn(C)cc1CN1CCCn2nc(CNC(=O)C3CCC3)cc2C1`: the cytotoxicity at 10 µM came out at 2.84%.
As for `CCOCc1cnc2n1CCN(C(=O)Cc1ccco1)C2C` (stereo unspecified), the figure is 3.53%; as for `COc1ccc(CNC(=O)NC2CCN(c3ccccc3)C2=O)cc1` (stereo unspecified), -2.98%.
As for `CN(Cc1ccco1)[C@@H]1CN(C(=O)C2CCOCC2)C[C@@H]2CCCO[C@@H]21`, the figure is 3.48%.
Then `CN(C)CCN(CC1CCCO1)C(=O)Cc1cn2ccccc2n1` (stereo unspecified), with -2.96%.
Turning to `Cn1ccc(CN2CC(Cc3nccc4cc[nH]c34)C2)n1`, the cytotoxicity at 10 µM came out at 9.51%.
As for `COCC(=O)NCC1CCC(c2nnc(-c3ccncc3)o2)CC1` (stereo unspecified), the figure is -3.49%; as for `Cc1nc(CN2C(=O)CC[C@@H]3[C@H]2CCN3C(=O)c2ccc[nH]2)cs1`, -77.3%.
As for `Cc1ccc(N2CC[C@H]3[C@@H]2CCC(=O)N3CCN2CCOCC2)nn1`, the figure is -3.18%; as for `CNc1cc(CNC(=O)c2ccccc2)nc(-c2ccncc2)n1`, 0.462%; as for `CCC(NS(=O)(=O)c1ccc(C(=O)NC2CC2)cc1)c1ccnn1C` (stereo unspecified), 9.65%.
Then `COC(=O)Cc1cccc(NC(=O)Cc2ccon2)c1`, with -2.93%.
Consider `Cc1n[nH]cc1CNCc1cccc(OCC(F)(F)F)c1`, for which the cytotoxicity at 10 µM was 2.75%.
`Nc1ccnc(N2CCCC(CO)(Cc3cccc(Cl)c3)C2)n1` (stereo unspecified): the cytotoxicity at 10 µM is 0.528%.
As for `CN(CCc1ccccc1)Cc1cnc(C2(C)CCCCO2)nc1` (stereo unspecified), the figure is 1.99%; as for `c1ccc(CCc2n[nH]c(C3CCC3)n2)cc1`, -3.58%; as for `COc1ccc(C)cc1CN(Cc1nc(C)c(C)o1)C1CCN(C)C1` (stereo unspecified), -3.41%.
Then `Cc1c[nH]c(C2CCCN(Cc3ccccc3C(=O)O)C2)n1` (stereo unspecified), with -3.3%; and `Cc1nc(NC2CCCC2)cc(C2CCN2c2ncccn2)n1` (stereo unspecified), with -0.943%.
Then `O=C(c1ccc[nH]1)N1CCc2c(cccc2S(=O)(=O)N2CCOCC2)C1`, with -15%; and `CC(C)c1cnc(CN2CCCS2(=O)=O)o1`, with 10.6%.
In the case of `COc1ccc(C(=O)NCCNC(=O)c2scnc2Cl)cc1`, the cytotoxicity at 10 µM is -16.8%.
As for `c1cc2c(cc1CN1CC[C@H]3CO[C@H](CN4CCCC4)[C@H]3C1)OCO2`, the figure is 0.355%; as for `COC(=O)[C@H](C)NC(=O)Cn1ccc2ccc(F)cc21`, -0.112%.
As for `Cn1ncc2c(NCCOCc3ccccc3)nc(C3CCCC3)nc21`, the figure is 9.67%.
Then `COc1ncccc1CNC(=O)c1cc(F)cc(Br)c1`, with -0.872%; and `Cc1cc(C)cc(CNc2ccc(C(=O)NC(C)CO)cc2)c1` (stereo unspecified), with -5.48%; and `Cc1ccc2nnc(C(=O)NCCCn3cccn3)nc2c1`, with -7.93%.
For `CCS(=O)(=O)N1CCO[C@H]2[C@H](OCCCn3cccn3)CC[C@@H]21`, the cytotoxicity at 10 µM was -5.04%.
As to `N#Cc1cccc(N2CCC3(CCC(=O)N(CC(N)=O)C3)CC2)n1`, the cytotoxicity at 10 µM came to 3.14%.
As for `COc1ncccc1C(=O)Nc1ccccc1-c1ccc(=O)n(C)n1`, the figure is -0.843%.
Turning to `Cc1ccc(-c2cc(CN3CCc4cncnc4C3)on2)cc1`, the cytotoxicity at 10 µM turned out to be 4.96%.
Consider `Cc1cc(C)n(CC(=O)NC(Cc2ccsc2)c2ccccn2)c(=O)n1` (stereo unspecified), for which the cytotoxicity at 10 µM was -1.91%.
As for `CN(C)C(=O)c1cncnc1-c1ccc(CNC(=O)C2CCCO2)cc1` (stereo unspecified), the figure is 5.55%; as for `Cc1nc(CN(C)c2nc3c(cnn3C(C)(C)C)c(=O)[nH]2)cs1`, -5.53%.
Regarding `O=C(O)c1ccnc(-c2ccnc(NCCc3nc4c(s3)CCC4)n2)c1`, the cytotoxicity at 10 µM was -4.23%.
As for `Cc1cc(NC(=O)NCC(c2ccc(C)o2)N2CCOCC2)n(C)n1` (stereo unspecified), the figure is -32.5%; as for `Cc1nc(N2C[C@H]3CNC[C@H]3C2)c2sccc2n1`, 9.26%; as for `CC(C)N1CCCC(Cc2nccnc2Cl)CC1` (stereo unspecified), -3.97%.
As for `COCCCC1CCCCN1Cc1cc(F)ccc1-n1cccn1` (stereo unspecified), the figure is -3.13%.
As for `CCC[C@@H]1CN(Cc2ccc(N(C)C)nc2)C[C@H]1N(C)C`, the figure is -15.1%; as for `Cc1cn(CCn2ccnc2-c2sccc2C)nn1`, 15.9%; as for `CCc1cc(N2CCN(c3cnccn3)CC2)n2nc(C)c(C)c2n1`, 6.71%.
In the case of `Cc1nn(C)c(C)c1C1COCCN1C(=O)NC1CC1` (stereo unspecified), the cytotoxicity at 10 µM is 3.21%.
Take `CCCc1n[nH]c(C2CN(C(=O)c3cc(C4CC4)on3)CCO2)n1` (stereo unspecified): the cytotoxicity at 10 µM came to 0.471%.
Take `CCN(C)C[C@@H]1CN(C(=O)c2cc(C(F)(F)F)n[nH]2)C[C@@H]1CO`: the cytotoxicity at 10 µM was -12.1%.
As for `COC[C@@]12CC[C@@H](N3CCOCC3)C[C@H]1CCN(c1cnccn1)C2`, the figure is 4.76%; as for `O=C(Cn1cnc2cc3c(cc21)OCCCO3)NC1CCCCC1`, 5.68%.
As for `O=C(CCn1cccn1)N1CC[C@@H](c2ccc3ccccc3c2)[C@H](O)C1`, the figure is 2.03%; as for `COc1cccc2c(=O)n(Cc3cc(C4CC4)[nH]n3)cnc12`, 3.76%.
As for `CN(c1ccc(C(N)=O)nn1)C1CCC1`, the cytotoxicity at 10 µM was determined as 9%.
As to `COC1CN(C(=O)CC(C)(C)C)CCC(=O)N(C)c2ccccc21` (stereo unspecified), the cytotoxicity at 10 µM was -4.7%.
Take `CC(=O)N1CCn2c(C(=O)N(C)C)cnc2C1`: the cytotoxicity at 10 µM was determined as 1.54%.
Regarding `Cc1ncc2c(n1)C1(CCN(C(=O)C3CC3)CC1)OCC2`, the cytotoxicity at 10 µM was 6.02%.
Then `Cc1nc(-c2ccc(S(=O)(=O)N3CCC4(CC3)OCCO4)cc2)co1`, with 1.69%; and `O=c1n(Cc2ccccn2)nc(C2CCNCC2)n1Cc1ccccc1`, with 2.69%; and `CC(C)CN1C(=O)CO[C@@H]2CNC[C@H]21`, with -110%.
As for `CC(C)(C)Cc1noc2ncc(C(=O)N3CCC3)cc12`, the figure is 7.28%.
As for `Nc1cc(-c2c[nH]nc2C2CCCCN2C(=O)C2CCCC2)ccn1` (stereo unspecified), the figure is 12%; as for `CCCC1SCCN1C(=O)c1ccc(-n2ncc(C#N)c2N)cc1` (stereo unspecified), 9.15%; as for `CC(N1CCN(C(=O)NCc2cccc(C#N)c2)CC1)C(F)(F)F` (stereo unspecified), 6.31%.
